{"data": "Measurements of several laboratories", "note": "Lines come from different studies, so protocols differ."}
{"SMILES": "Nc1nc(N)c(OCCCOc2ccccc2CCC(=O)O)c(-c2ccncc2)n1", "tested on": "Mycobacterium avium", "test": "microbial growth, resazurin", "endpoint": "MIC", "value": "0.6 µg/mL"}
{"SMILES": "CC(=O)Nc1ccc(Oc2ccc(C(=O)C(Cl)Cl)cc2[N+](=O)[O-])cc1Cl", "tested on": "NCI-H1975", "test": "cell growth or viability, MTT", "conditions": "2.5 µM", "endpoint": "inhibition", "value": "96.5%"}
{"SMILES": "O=C(CO/N=c1\\cc2n(-c3ccc(Cl)cc3)c3ccccc3nc-2cc1Nc1ccc(Cl)cc1)NCc1ccc(C(F)(F)F)cc1", "tested on": "Mycobacterium avium", "test": "microbial growth", "conditions": "clinical isolate", "endpoint": "MIC", "value": "> 30 µM"}
{"SMILES": "COc1cccc2c1C(=O)c1c(O)c3c(c(O)c1C2=O)C[C@@](O)(C(=O)CO)C[C@@H]3O[C@H]1C[C@H](N)[C@H](O)[C@H](C)O1", "tested on": "NCI-H1975", "test": "cell growth or viability, MTT", "conditions": "2.5 µM", "endpoint": "inhibition", "value": "97.7%"}
{"SMILES": "O=C(O)CO/N=c1\\cc2n(-c3ccc(Cl)cc3)c3ccccc3nc-2cc1Nc1ccc(Cl)cc1", "tested on": "Mycobacterium avium", "test": "microbial growth", "test system": "ATCC700898", "endpoint": "MIC", "value": "0.94 µM"}
{"SMILES": "O=C(c1ccc(Oc2ccc(-c3ccccc3)cc2)c([N+](=O)[O-])c1)C(Cl)Cl", "tested on": "NCI-H1975", "test": "cell growth or viability, MTT", "conditions": "2.5 µM", "endpoint": "inhibition", "value": "85.2%"}
{"SMILES": "O/N=c1\\cc2n(-c3ccc(Cl)cc3)c3ccccc3nc-2cc1Nc1ccc(Cl)cc1", "tested on": "Mycobacterium avium", "test": "microbial growth", "test system": "ATCC700898", "endpoint": "MIC", "value": "1.88 µM"}
{"SMILES": "CCCCCc1nc(N)nc(N)c1OCCCOc1ccccc1CCC(=O)O", "tested on": "Mycobacterium avium", "test": "microbial growth, resazurin", "endpoint": "MIC", "value": "0.6 µg/mL"}
{"SMILES": "CO/N=c1\\cc2n(-c3ccc(Cl)cc3)c3ccccc3nc-2cc1Nc1ccc(Cl)cc1", "tested on": "Mycobacterium avium", "test": "microbial growth", "conditions": "clinical isolate", "endpoint": "MIC", "value": "> 30 µM"}
{"SMILES": "CN(Cc1ccc(C2(C(F)(F)F)CC2)cc1)Cc1cccc2ccccc12", "tested on": "Trichophyton rubrum", "test": "microbial growth, disc diffusion", "test system": "ATCC28188", "conditions": "0.064 µg/mL, 6 days", "endpoint": "inhibition zone", "value": "≥ 55 mm"}
{"SMILES": "O=C(c1ccc(Oc2ccc3c(c2)OCO3)c([N+](=O)[O-])c1)C(Cl)Cl", "tested on": "NCI-H1975", "test": "cell growth or viability, MTT", "conditions": "2.5 µM", "endpoint": "inhibition", "value": "97.3%"}
{"SMILES": "CCOC(=O)CNC(=O)CO/N=c1\\cc2n(-c3ccc(Cl)cc3)c3ccccc3nc-2cc1Nc1ccc(Cl)cc1", "tested on": "Mycobacterium avium", "test": "microbial growth", "conditions": "clinical isolate", "endpoint": "MIC", "value": "> 30 µM"}
{"SMILES": "CC(=O)c1ccc(Oc2ccc(C(=O)C(Cl)Cl)cc2[N+](=O)[O-])cc1", "tested on": "NCI-H1975", "test": "cell growth or viability, MTT", "conditions": "2.5 µM", "endpoint": "inhibition", "value": "85.2%"}
{"SMILES": "Nc1nc(N)c(OCCCOc2ccccc2CCC(=O)O)c(-c2ccccc2C(F)(F)F)n1", "tested on": "Mycobacterium avium", "test": "microbial growth, resazurin", "endpoint": "MIC", "value": "3.6 µg/mL"}
{"SMILES": "CC(=O)OCCCOc1ccc(C(=O)C(Cl)Cl)cc1[N+](=O)[O-]", "tested on": "NCI-H1975", "test": "cell growth or viability, MTT", "conditions": "2.5 µM", "endpoint": "inhibition", "value": "78.2%"}
{"SMILES": "O=C(CO/N=c1\\cc2n(-c3ccc(Cl)cc3)c3ccccc3nc-2cc1Nc1ccc(Cl)cc1)NCc1ccc2c(c1)CCO2", "tested on": "Mycobacterium avium", "test": "microbial growth", "test system": "ATCC700898", "endpoint": "MIC", "value": "1.88 µM"}
{"SMILES": "COc1cccc(-c2nc(N)nc(N)c2OCCCOc2ccccc2CCC(=O)O)c1", "tested on": "Mycobacterium avium", "test": "microbial growth, resazurin", "endpoint": "MIC", "value": "5.6 µg/mL"}
{"SMILES": "CN(Cc1ccc(C(C)(C)C)cc1)Cc1cccc2ccccc12", "tested on": "Trichophyton rubrum", "test": "microbial growth, disc diffusion", "test system": "ATCC28188", "conditions": "0.512 µg/mL, 6 days", "endpoint": "inhibition zone", "value": "≥ 55 mm"}
{"SMILES": "C=CC(=O)NC1CCN(c2ncc3ncnc(Nc4ccc(Oc5ccc6c(c5)ncn6C)c(C)c4)c3n2)CC1", "tested on": "NCI-H520", "test": "cell growth or viability", "endpoint": "EC50", "value": "706 nM"}
